Data taken from PubChem BioAssay.
The source made the active and inactive calls.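 Rule for the calls, unless noted: active = GFP response above 150% of the DMSO level; inconclusive = fewer than 70 events counted for a yeast strain; inactive = the rest.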

What was measured:
[1] = hit retest on RPL19A-GFP reporter strain – cell-based, S. cerevisiae, flow cytometry, cherry picks, mother/daughter gates, confirmation (AID 2270;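 active = GFP response below 50% of the DMSO control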); details: 3 h, at 10 µM, stronger effect = lower value, 100 = same GFP as DMSO wells
[2] = yeast TOR pathway reporter LAP4-GFP change – cell-based, cherry picks, flow cytometry, mother/daughter gates, confirmation (AID 2271;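 active = GFP response above 150% of the DMSO control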;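 note: ratio of sample to DMSO plate mean so 100% equals DMSO level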); details: S. cerevisiae LAP4-GFP strain, 3 h, at 10 µM, stronger effect = higher value, 100 means same as DMSO control
Method in brief: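 Test system: GFP-fusion yeast strain / Amount: 0.2 OD600 cells / Buffer or medium: SC medium / Dosing: 10 µM single dose / Incubation: compound exposure 3 h at 30 °C, end-over-end rotation / Detection: HT flow cytometry, GFP fluorescence channel / Evaluation: median GFP fluorescence as percent of plate-mean DMSO wells / Control set: DMSO-only negative wells, rapamycin 400 ng/mL positive wells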

[3] = TOR pathway reporter MEP2-GFP, retest of hits – S. cerevisiae, flow cytometry GFP, cherry picks, confirmation (AID 2272;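 active = GFP response above 150% of the DMSO control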;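 note: ratio of well signal to plate DMSO mean so 100% equals DMSO level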); details: S. cerevisiae MEP2-GFP strain, 3 h, at 10 µM, stronger effect = higher value
[4] = yeast AGP1-GFP fluorescence change, single-dose – cell-based, flow cytometry, S. cerevisiae, cherry picks, confirmation (AID 2273);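 note: median GFP channel fluorescence over the whole cell population gate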; details: S. cerevisiae AGP1-GFP strain, 3 h, at 10 µM
[5] = TOR pathway CIT2 reporter hit retest – S. cerevisiae, GFP fusion, cherry picks, mother/daughter gates, confirmation (AID 2274); details: S. cerevisiae CIT2-GFP strain, flow cytometry, 3 h, at 10 µM, stronger effect = higher value
[6] = measured here: daughter cell gate
[7] = measured here: mother cell gate
[8] = measured here: daughter cell gate response
[9] = measured here: mother cell gate response

Structure (SMILES)	GFP response vs DMSO [1]	GFP response vs DMSO [1, 6]	GFP response vs DMSO [1, 7]	GFP response relative to DMSO [2]	GFP response relative to DMSO [2, 8]	GFP response relative to DMSO [2, 9]	GFP response vs DMSO [3]	GFP response, % of DMSO [4]	GFP response, % of DMSO [5]	GFP response, % of DMSO [5, 6]	GFP response, % of DMSO [5, 7]
COC(=O)Nc1c(-c2ccccc2)nc2ccccn12	99.4% (inactive)	98.1%	98.9%	107% (inactive)	106%	105%	98.3% (inactive)	93.7% (inactive)	101% (inactive)	99.1%	101%
COc1ccc(OC(=O)c2cccc(S(=O)(=O)N3CCCC3)c2)cc1	96.6% (inactive)	95.4%	96.1%	90.2% (inactive)	91.2%	89.7%	105% (inactive)	96.4% (inactive)	103% (inactive)	103%	101%
COc1ccc(C(=O)/C=C2/C(=O)Nc3ccccc32)cc1	86.7% (inactive)	88.1%	82.7%	133% (inactive)	122%	139%	96.2% (inactive)	95.4% (inactive)	98.3% (inactive)	97.2%	91.4%
COCCNC(=O)/C(C#N)=C/c1c(N2CC(C)OC(C)C2)nc2ccccn2c1=O (configuration not stated)	100% (inactive)	98.6%	100%	98.2% (inactive)	95.9%	97.3%	103% (inactive)	98.8% (inactive)	102% (inactive)	101%	101%
NC1=NC(=O)C(CC(=O)c2ccc(Cl)cc2)S1 (configuration not stated)	99.9% (inactive)	100%	99.8%	106% (inactive)	99.3%	107%	102% (inactive)	96.7% (inactive)	96.4% (inactive)	96.4%	94.5%
CC(=O)Nc1ccc(NC(=O)CSc2ncc(C(=O)Nc3ccccc3)c(=O)n2C)cc1	96.6% (inactive)	97.1%	99.1%	97% (inactive)	97.5%	97.3%	96.8% (inactive)	103% (inactive)	105% (inactive)	103%	104%
Cc1c(Cc2ccccc2)c(NCCN(C)C)n2c(nc3ccccc32)c1C#N	116% (inactive)	45.5%	99%	249% (active)	167%	218%	187% (active)	143% (inactive)	116% (inactive)	135%	92.8%
